Results published in ChEMBL document CHEMBL2202985, “Novel series of 3-amino-N-(4-aryl-1,1-dioxothian-4-yl)butanamides as potent and selective dipeptidyl peptidase IV inhibitors” (Bioorg Med Chem Lett, 2012).
Activity calls are given as the source filed them. No cut-off for these calls is given here.

How the values were obtained:
[1] = system: Mus musculus; assay: Inhibition of DPP4 in mouse plasma at 30 to 100 mg/kg, po; assay type: functional, organism-based
[2] = species: Homo sapiens; assay: Metabolic stability in human; assay type: ADME, organism-based; settings: in vivo
[3] = species: Mus musculus; assay: Metabolic stability in mouse; assay type: ADME, organism-based; settings: in vivo
[4] = system: Mus musculus; assay: Inhibition of DPP4 in po dosed mouse plasma; assay type: functional, organism-based
[5] = system: Mus musculus; assay: Antidiabetic activity in po dosed ICR mouse assessed as blood glucose excursion after 20 to 120 mins by oral glucose tolerance test; assay type: functional, organism-based
Summary of the method: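 ICR mice dosed orally with distilled water vehicle or compound at 1, 3 or 10 mg/kg (10 mL/kg). Tail-nick blood glucose read by glucometer 30 min after dosing, then oral glucose challenge 2 g/kg (10 mL/kg). Blood glucose measured from tail bleeds at 20, 40, 60 and 120 min after glucose.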

| SMILES | inhibition [1] | Stability [2] | Stability [3] | inhibition [4] | Activity [5] |
| --- | --- | --- | --- | --- | --- |
| N[C@@H](CC(=O)NC1(c2cccc(-c3cncs3)c2)CCS(=O)(=O)CC1)Cc1cc(F)c(F)cc1F | inactive | Stable | Stable |  |  |
| N[C@@H](CC(=O)NC1(c2nc(-c3ccccc3)cs2)CCS(=O)(=O)CC1)Cc1cc(F)c(F)cc1F |  | Stable | Stable | Dose-dependent effect | Dose-dependent effect |
| N[C@@H](CC(=O)NC1(c2cccc(-n3ccnc3)c2)CCS(=O)(=O)CC1)Cc1cc(F)c(F)cc1F | inactive | Stable | Stable |  |  |
